Assay [1] has as its target T1, Adenosine receptor A3 (Homo sapiens) (UniProt P0DMS8).
T1 sequence (whole entry): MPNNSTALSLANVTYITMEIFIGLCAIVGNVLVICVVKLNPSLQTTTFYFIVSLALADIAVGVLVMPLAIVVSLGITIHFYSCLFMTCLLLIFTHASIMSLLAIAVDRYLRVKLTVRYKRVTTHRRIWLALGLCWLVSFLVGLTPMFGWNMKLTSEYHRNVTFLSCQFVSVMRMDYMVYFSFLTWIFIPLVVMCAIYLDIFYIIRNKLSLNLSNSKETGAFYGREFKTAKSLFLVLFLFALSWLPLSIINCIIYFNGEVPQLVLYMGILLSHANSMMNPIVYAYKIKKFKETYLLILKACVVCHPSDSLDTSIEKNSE
The experiment in a line: (§1) Displacement of specific [125 I]AB-MECA binding at human Adenosine A3 receptor expressed in HEK cells. The assay is classed as cell-based. To be noted: HEK293.

The species named for assay [2] is Rattus norvegicus. The experiment in a line: Ratio of binding affinities for rat A1 receptor against human A3 receptor, [Ki(rA1) / Ki (hA3)]. An outline of the steps:
(§2)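 Ratio of Ki values from binding assays. For A3, [125I]AB-MECA (final 0.3 nM) bound membranes of HEK-293 cells expressing human A3 (clone HS-21a) or CHO cells expressing rat A3, in Tris/Mg2+/EDTA buffer at pH 8.0. For rat A1, [3H]R-PIA bound cerebral cortex membranes, with adenosine deaminase (3 units/mL) present, including a 30 min preincubation at 30 °C.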

The species named for assay [3] is Rattus norvegicus. The experiment in a line: Ratio of the binding affinities against rat A3 receptor / rat A3 receptor, Ki(rA1) / Ki (rA3). An outline of the steps:
as §2

Assay [4] addresses Adenosine receptor A2a (Rattus norvegicus) (UniProt P30543). The experiment in a line: Displacement of specific [3H]-CGS- 21680 binding to Adenosine A2A receptor in rat striatal membranes at 10 e-5M. The assay is classed as cell membranes. To be noted: Membrane.
The species named for assay [5] is Rattus norvegicus. The experiment in a line: Ratio of the binding affinities against rat A3 receptor / human A3 receptor, Ki(rA1) / Ki (hA3). The procedure, abridged: as §2
Assay [6] has as its target T1, Adenosine receptor A3 (Homo sapiens). Described as §1. In kind it is cell-based. To be noted: HEK293; concentration not given here. An outline of the steps: (§3)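 Membranes from HEK-293 cells stably expressing human A3 receptor (clone HS-21a), or from CHO cells stably expressing rat A3 receptor (rat: n = 3-5), in 50 mM Tris, 10 mM Mg2+, 1 mM EDTA, pH 8.0. Membranes at 0.3 mg protein/mL with [125I]AB-MECA at 0.3 nM final. Nonspecific binding defined with R-PIA. Competitors were dissolved in DMSO (≤2% final) and tested at ≥5 concentrations spanning 3 log units. Bound ligand was separated by GF/B filtration with three buffer rinses; Ki was derived.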

Assay [7] addresses T2, Adenosine receptor A1 (Rattus norvegicus, UniProt P25099).
T2 sequence (P25099 whole entry): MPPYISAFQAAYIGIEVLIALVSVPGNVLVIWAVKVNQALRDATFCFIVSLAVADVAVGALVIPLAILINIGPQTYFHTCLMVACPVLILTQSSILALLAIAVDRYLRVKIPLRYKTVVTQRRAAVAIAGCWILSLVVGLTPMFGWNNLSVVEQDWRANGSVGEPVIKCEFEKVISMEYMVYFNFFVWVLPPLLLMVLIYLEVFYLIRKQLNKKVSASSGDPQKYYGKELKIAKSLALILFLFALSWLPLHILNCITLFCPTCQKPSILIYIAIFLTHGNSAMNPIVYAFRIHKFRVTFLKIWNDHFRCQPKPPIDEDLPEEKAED
The experiment in a line: (§4) Displacement of specific [3H]-CGS- 21680R-PIA binding to Adenosine A1 receptor in rat brain membranes. The assay is classed as cell membranes. To be noted: in the assay text read “[3H]R-PIA” for “[3H]-CGS- 21680R-PIA”. An outline of the steps:
(§5)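 A1 binding used [3H]R-PIA on rat cerebral cortex membranes. Adenosine deaminase (3 units/mL) was included in membrane preparation, in a 30 min preincubation at 30 °C, and throughout radioligand incubation. Competitors were DMSO stocks diluted in buffer, with DMSO never above 2%.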

For assay [8], the target named is T3, Adenosine receptor A3 (Rattus norvegicus) (UniProt P28647).
T3 sequence (whole entry): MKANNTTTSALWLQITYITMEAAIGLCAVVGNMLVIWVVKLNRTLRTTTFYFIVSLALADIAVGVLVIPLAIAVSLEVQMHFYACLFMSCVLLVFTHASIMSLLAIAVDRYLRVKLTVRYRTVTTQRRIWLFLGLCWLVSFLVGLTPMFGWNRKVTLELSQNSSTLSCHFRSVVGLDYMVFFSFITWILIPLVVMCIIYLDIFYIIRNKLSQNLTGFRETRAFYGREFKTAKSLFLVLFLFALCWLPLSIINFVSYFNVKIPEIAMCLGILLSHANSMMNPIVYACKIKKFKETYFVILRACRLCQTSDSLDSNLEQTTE
The experiment in a line: (§6) Displacement of specific [125I]AB-MECA binding at rat Adenosine A3 receptor stably expressed in CHO cells. The assay is classed as cell-based. An outline of the steps:
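Membranes from CHO cells stably expressing rat A3 receptor (0.3 mg protein/mL) were incubated with [125I]AB-MECA (final 0.3 nM) and test compound in 50 mM Tris, 10 mM Mg2+, 1 mM EDTA, pH 8.0. Compounds were dissolved in DMSO, with DMSO never exceeding 2%. At least five competitor concentrations spanning 3 orders of magnitude were tested. Nonspecific binding was defined with R-PIA. Bound ligand was collected by filtration over GF/B filters; n = 3-5.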

The target in assay [9] is Adenosine receptor A2a (Rattus norvegicus, UniProt P30543). The experiment in a line: Inhibition of [3H]-CGS- 21680 binding to Adenosine A2A receptor in rat striatal membranes. The assay is classed as cell membranes, Membrane.
The target of assay [10] is T2, Adenosine receptor A1. Briefly: Displacement of specific [3H]R-PIA binding to Adenosine A1 receptor in rat brain membranes.
For assay [11], the target named is T4, Adenosine receptor A3 (Homo sapiens, UniProt P0DMS8).
T4 sequence (P0DMS8 whole entry): T1 sequence (whole entry)
Described as §1. In kind it is cell-based, HEK293. An outline of the steps: as §3

In assay [12] the target is Adenosine receptor A2a (Rattus norvegicus) (UniProt P30543). The experiment in a line: Displacement of specific [3H]-CGS- 21680 binding to Adenosine A2A receptor in rat striatal membranes at 10 e-4M. In kind it is cell membranes. To be noted: Membrane.
For assay [13], the target named is T5, Adenosine receptor A1 (Rattus norvegicus) (UniProt P25099).
T5 sequence (whole entry): T2 sequence (P25099 whole entry)
The assay is described as §4. Conditions: concentration not given here. The assay is classed as cell membranes. An outline of the steps:
as §5

In assay [14] the target is Adenosine receptor A2a (Rattus norvegicus) (UniProt P30543). Briefly: (§7) Displacement of specific [3H]-CGS- 21680 binding to Adenosine A2A receptor in rat striatal membranes. The assay is classed as cell membranes. Set-up: concentration or dose not given beside the values. To be noted: Membrane, concentration not given here. An outline of the steps:
(§8)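 Rat striatal membranes labelled with [3H]CGS 21680 for A2A binding. Adenosine deaminase (3 units/mL) was present during membrane preparation, during a 30 min preincubation at 30 °C, and during radioligand incubation. Competitors were dissolved in DMSO and diluted in buffer (DMSO ≤2%).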

Assay [15] addresses T1, Adenosine receptor A3 (Homo sapiens). The experiment in a line: Displacement of specific[125 I]AB-MECA binding at human Adenosine A3 receptor expressed in HEK cells at 10 e-4M. Conditions: HEK293. The assay is classed as cell-based.
In assay [16] the target is Adenosine receptor A2a (Rattus norvegicus) (UniProt P30543). Described as §7. In kind it is cell membranes. To be noted: Membrane. The procedure, abridged:
as §8

In assay [17] the target is T6, Adenosine receptor A3 (Rattus norvegicus, UniProt P28647).
T6 sequence (P28647 whole entry): T3 sequence (whole entry)
The description is as §6. In kind it is cell-based.

Where only a bound is given, the exact number is not on record here.

Sequence of Adenosine receptor A2a (P30543 whole entry): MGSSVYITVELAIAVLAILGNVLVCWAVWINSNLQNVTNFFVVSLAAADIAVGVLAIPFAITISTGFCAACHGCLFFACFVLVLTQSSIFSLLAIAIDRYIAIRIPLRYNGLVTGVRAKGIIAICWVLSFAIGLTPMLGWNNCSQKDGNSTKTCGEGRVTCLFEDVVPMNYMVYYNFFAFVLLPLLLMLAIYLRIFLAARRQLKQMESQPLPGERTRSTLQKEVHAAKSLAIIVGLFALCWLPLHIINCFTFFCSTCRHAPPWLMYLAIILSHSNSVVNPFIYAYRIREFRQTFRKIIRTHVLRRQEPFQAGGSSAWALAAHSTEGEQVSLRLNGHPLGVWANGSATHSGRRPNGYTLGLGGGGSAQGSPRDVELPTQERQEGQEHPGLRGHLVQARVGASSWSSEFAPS
Sequence of Adenosine receptor A2a (Rattus norvegicus) (P30543 whole entry): as above

On to `CCCOC(=O)c1c(-c2ccccc2)nc(CC)c(C(=O)SCC)c1CC`, for which the pKi in assay [1] was determined as 8.08. Further, the Ratio came out at 820 in [2], 42 in assay [3] and 22 in assay [5]. In addition, the Displacement in assay [4] stood at 10%.

For `CCCOC(=O)c1c(-c2ccccc2)nc(CCF)c(C(=O)SCC)c1CCC`, the inhibition in assay [6] was determined as 15%. For the same molecule, the figures for the Ratio in assay [3] and in [5] were 76 and less than 1, respectively. Besides, the values for the inhibition constant (Ki) in assay [7], in assay [8] and in assay [9] were 19.8 µM, 0.26 µM and 30.8 µM, respectively.

For `CCCCCCSC(=O)c1c(CC)nc(-c2cccc(Cl)c2)c(C(=O)OCCC)c1CC`, the Ki in assay [10] worked out at 113 µM; in assay [11] it was 0.22 µM. Moreover, the pKi in assay [1] is 6.66. Further, the Ratio in [2] turned out to be 510. In addition, the Displacement in [12] came out at 10%.

`CCCOC(=O)c1c(-c2ccccc2)nc(CC)c(C(=O)SCCOC2CCCCO2)c1CCC` (stereo not drawn): the affinity in assay [11] corresponds to a Ki of 0.517 µM. The inhibition in assay [13] was 18%; in [14], less than 10%.

Take `CCCOC(=O)c1c(-c2ccccc2)nc(CC)c2c1CCOC2=O`: the inhibition in [6] is less than 10%; in assay [14], 20%. In assay [7], this molecule gave a Ki of 11.2 µM.

Consider `CCOC(=O)c1c(-c2ccccc2)nc(CC)c(C(=O)SCC)c1CCCN1C(=O)c2ccccc2C1=O`, for which the Displacement in assay [15] worked out at 28%; in assay [16] it was 10%. Besides, the inhibition constant Ki in assay [7] was found to be 5.24 µM.

Turning to `CCCOC(=O)c1c(-c2ccccc2)nc(CCO)c(C(=O)SCC)c1CCC`, the inhibition in assay [6] came to 16%. Besides, the inhibitory constant (Ki) was found to be 5.94 µM in assay [7] and 29.1 µM in [9].

Consider `CCNC(=O)c1c(C)nc(-c2ccccc2)c(C(=O)OCC)c1CC`, for which the inhibition in assay [6], in assay [13] and in assay [14] was less than 10% in each case.

`CCOC(=O)c1c(-c2ccccc2)nc(CC)c2c1CCCNC2=O` showed a pKi in assay [1] of 5.7. Moreover, the inhibition constant Ki was found to be 1.99 µM in assay [11] and 5.79 µM in assay [7]. Moreover, the Displacement in assay [16] is less than 10%.

Consider `CCCOC(=O)c1c(-c2ccccc2F)nc(CC)c(C(=O)SCC)c1CCC`, for which the values for the inhibition constant Ki in assay [10], in assay [11] and in assay [9] were 13.5 µM, 0.023 µM and 8.63 µM, respectively. This molecule came in with a negative-log Ki (pKi) in [1] of 7.64. For the same molecule, the Ratio in assay [2] stood at 590.

`CCCOC(=O)c1c(CCC)c(C(=O)SCC)c(CC)[n+](C)c1-c1ccccc1` returned a Ki in assay [17] of 4.26 µM. In addition, the pKi in [1] was found to be 5.59. Moreover, the Ratio in [2] was greater than 50; in [3], greater than 23; in assay [5], 2.1. Besides, the inhibition in assay [13] and in [14] was less than 10% throughout.

For `CCCc1c(C(=O)SCC)c(CCSC(C)=O)nc(-c2ccccc2)c1C(=O)OCC`, the results for the Ki in assay [10] and in assay [11] were 13.2 µM and 0.193 µM, respectively. Also, the pKi in [1] amounted to 6.71. In addition, the Ratio in [2] was found to be 68. In [14], this molecule yielded an inhibition of 30%.

For the molecule `CCCOC(=O)c1c(-c2ccccc2)nc(CC)c(C(=O)SCC)c1CCCF`, the Ki in assay [17] was 0.9 µM; in assay [11], 0.0599 µM; in assay [7], 8.09 µM; in [9], 27.4 µM. Further, the pKi in assay [1] was determined as 7.22. For the same molecule, the Ratio in assay [2] was 140; in assay [3], 9; in assay [5] it was 15.

For `CCCOC(=O)c1c(-c2ccccc2)nc(CC)c(C(=O)SCCCF)c1CCC`, the Ki amounted to 0.156 µM in assay [17], 0.0828 µM in assay [11] and 12.6 µM in [7]. The same molecule had a negative logarithm of the Ki (pKi) in assay [1] of 7.08. In addition, the Ratio in assay [2] was 150; in assay [3] it was 81; in assay [5] it was 1.9. Besides, the Displacement in assay [16] is less than 10%.

The term pKi denotes −log10 of the Ki, conventionally taken in molar units. As a reminder, the inhibition is the drop in the measured response relative to a control, in per cent. By Ki is commonly meant a measure of affinity in units of concentration, obtained from inhibition or displacement.

The values above are taken from ChEMBL document CHEMBL1132588, “Synthesis, CoMFA analysis, and receptor docking of 3,5-diacyl-2, 4-dialkylpyridine derivatives as selective A3 adenosine receptor antagonists” (J Med Chem, 1999).
